Source: PubChem BioAssay
An excerpt weighted towards active compounds, which were near 1.8% of everything screened.
MBD2 inh – MBD2-methylated oligo binding inhibition. TR-FRET, MBD2 binding to methylated oligonucleotide. Q9UBB5. inhibition, % at 4.4 µM. 370,000 tested, 0.31% active; in the data active = inhibition above about 13%
NSD2 inh – inhibitors of human histone methyltransferase NSD2; NSD2 peptide methylation, AlphaScreen, 120 min; inhibition, % at 12.5 µM; O96028; AID 743445; 310,000 tested, 0.54% active; in the data active = inhibition above about 50%
UHRF1 MBD2 ctr – human UHRF1 methylated DNA binding inhibitors; UHRF1 binding to methylated oligo, TR-FRET; inhibition, % at 4.4 µM; 370,000 tested, 0.75% active; AID 687016;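 also: UHRF1 SRA domain binding a hemimethylated CpG hairpin DNA probe; 0% = median of test compound wells and 100% = reference inhibitor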
LEDGF integ inh – blocks HIV-1 LEDGF/p75-dependent DNA integration. TR-FRET IN-LEDGF/p75 DNA integration, Eu/Cy5. inhibition, % at 3.7 µM. 370,000 tested, 0.64% active. AID 743269;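 active = inhibition above the screen-wide mean plus 3 SD, cut at about 13% in these data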;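 also: signal is the Cy5 over europium emission ratio at 671 and 618 nm; 0% = plate median of compound wells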
CASP6 VEID inh – blocks human caspase-6 cleavage activity. P55212. purified caspase-6, Z-VEID-R110 cleavage fluorescence. inhibition, % at 12.5 µM. 350,000 tested, 0.53% active;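 active = mean inhibition across replicates at least about 35%, with every replicate also reaching that limit, limit read from the data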;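 also: 0% = median of neutral control wells and 100% = no fluorescence left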
Target sequence (P55212 24-179 limits assumed): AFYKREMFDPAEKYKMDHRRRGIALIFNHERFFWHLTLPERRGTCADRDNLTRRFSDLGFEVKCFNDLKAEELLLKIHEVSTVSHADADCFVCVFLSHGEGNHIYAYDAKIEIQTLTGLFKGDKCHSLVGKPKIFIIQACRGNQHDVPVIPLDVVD
Target sequence (P55212 194-293 limits assumed): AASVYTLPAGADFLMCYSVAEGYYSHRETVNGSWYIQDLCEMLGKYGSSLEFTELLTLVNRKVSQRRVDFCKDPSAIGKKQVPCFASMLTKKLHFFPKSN
TDP2 absorb – blocks human TDP2 phosphodiesterase activity. inhibition, % at 12.8 µM. AID 720702. 370,000 tested, 0.34% active. O95551. recombinant TDP2, T5PNP hydrolysis, p-nitrophenol absorbance 415 nm;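 active = inhibition above the mean of all tested compounds plus 3 SD, set per campaign, cut at about 25% in these data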;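 also: 0% = DMSO with enzyme and 100% = buffer with substrate but no TDP2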
Target sequence (O95551 whole entry, looked up): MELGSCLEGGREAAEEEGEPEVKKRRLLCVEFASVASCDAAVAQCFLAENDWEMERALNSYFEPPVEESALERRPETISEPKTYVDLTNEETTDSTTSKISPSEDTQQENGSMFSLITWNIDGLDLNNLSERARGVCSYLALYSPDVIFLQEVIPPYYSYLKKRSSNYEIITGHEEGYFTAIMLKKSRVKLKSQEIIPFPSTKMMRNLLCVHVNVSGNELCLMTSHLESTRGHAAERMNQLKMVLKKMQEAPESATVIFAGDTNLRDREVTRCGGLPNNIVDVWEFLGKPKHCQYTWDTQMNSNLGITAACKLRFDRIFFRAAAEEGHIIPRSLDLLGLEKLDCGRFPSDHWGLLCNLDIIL
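Test system: human TDP2 enzyme; Input: 120 nM TDP2 per well; Buffer or medium: Mg2+-containing Tris-HCl buffer, pH 7.5; Reagent: 5 mM T5PNP; Dosing: 12.8 µM single point, 1% DMSO; Incubation: reaction 2 h, 37 °C; Detection: p-Nitrophenol epi absorbance; Read-out: % inhibition relative to enzyme-containing and enzyme-free wells; Replicates: single well per compound.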
UHRF1 ctr MBD2 – counter-screen for MBD2 inhibitors: human UHRF1 methylated DNA binding inhibitors. UHRF1 binding to methylated oligonucleotide, TR-FRET. AID 720530. shares compounds with MBD2 inh. 1,000 tested, 25% active. inhibition, % at 4.4 µM;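 also: UHRF1 SRA domain binding a labeled hemimethylated CpG hairpin DNA; 0% = vehicle only and 100% = reference inhibitor with vehicle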
MBD2 confirm – MBD2-DBD methyl-DNA binding inhibition, TR-FRET confirmation | TR-FRET MBD2-DBD binding to methylated oligonucleotide | AID 720531 | 1,000 tested, 26% active | shares compounds with MBD2 inh | inhibition, % at 4.4 µM; in the data active = inhibition above about 14%
* hit, by the source's call; · = no result shown. Rule as the data show it, unless noted: active = inhibition above about 21%; inactive = the rest.

SMILES	MBD2 inh	NSD2 inh	UHRF1 MBD2 ctr	LEDGF integ inh	CASP6 VEID inh	TDP2 absorb	UHRF1 ctr MBD2	MBD2 confirm
Cc1oc2ccc(O)cc2c1C(=O)c1ccc(Br)cc1	16*	-2	-2	2	0	5	3	3
O=C(/C=C/c1cccs1)Nc1nc(-c2ccccc2)cs1	-1	1	-1	-1	·	6	·	·
CCc1nc2ccc(C(=O)N3CCN(c4ccccc4)CC3)cc2nc1CC	-1	4	-1	-2	1	-7	·	·
O=C(COC(=O)CNC(=O)c1ccc(Cl)cc1)Nc1ccc(Cl)cc1C(F)(F)F	61*	1	1	4	·	6	9	1
COC(=O)c1ccc(OC)c(CSc2nnc(COc3ccc(Cl)cc3)o2)c1	14*	-1	0	1	·	-7	7	4
CCCCc1cc(=O)oc2cc(OCC(=O)NCC3CCC(C(=O)O)CC3)ccc12 (stereo not drawn)	0	·	-2	3	-1	3	·	·
CCCSC1=N/C(=C\C=C\c2ccco2)C(=O)S1	57*	24	95*	69*	·	6	27*	10
C[C@@H]1CN([C@@H](C)CO)C(=O)CCCn2cc(nn2)CO[C@H]1CN(C)C(=O)C1CC1	13*	·	0	1	-2	0	4	1
CS(=O)(=O)N1CCC(C(=O)Nc2ccc(C(N)=O)cc2)CC1	40*	-1	-1	-2	1	1	5	1
CC(=O)N1CC=C2C(C#N)=C(N)C(C#N)(C#N)[C@H](c3ccoc3)[C@H]2C1	-5	3	-7	1	·	7	·	·
CCOC(=O)c1ccc(NC(=O)NC2CCN(CC(=O)NCc3ccc4c(c3)OCO4)CC2)cc1	19*	0	3	1	·	-2	8	4
COc1ccc(-c2c(C)n([O-])c(C)c(-c3ccccc3)[n+]2=O)cc1OC	-4	2	-3	1	·	6	·	·
O=C(CN(C(=O)c1csnn1)c1cccc2ccccc12)NCc1ccc(F)cc1	-4	-5	-1	0	0	-1	·	·
COCC#Cc1ccc2c(c1)O[C@@H](CN(C)Cc1ccncc1)[C@@H](C)CN([C@@H](C)CO)S2(=O)=O	·	·	·	·	2	·	·	·
CCCCNC(=O)N1CCC(CCC(=O)N(C)Cc2ccccc2)CC1	-2	-4	-1	3	-1	0	·	·
COc1ccc2c3c([nH]c2c1)[C@H](CO)N(C(=O)C1CCC1)CC31CN(C)C1	·	·	·	·	-1	·	·	·
CCCc1nc2ccc(C)cn2c1Cc1cccc(Cl)c1	9	·	20	4	-2	-6	·	·
CCN(CC(=O)Nc1ccc2c(c1)OCCO2)CC(=O)Nc1ccc(C)c(S(=O)(=O)N(C)C)c1	20*	1	9	1	-1	3	5	2
C[C@@H]1CCCCO[C@@H](CN(C)Cc2ccc3c(c2)OCO3)[C@H](C)CN([C@@H](C)CO)C(=O)c2cc(NC(=O)Nc3ccc(C(F)(F)F)cc3)ccc2O1	·	·	·	·	-1	·	·	·
C=C(C)C(=O)Nc1cccc(C2=NOC3(C2)C[C@@H](C(N)=O)N(C(=O)CCCCC)C3)c1 (stereo partly drawn)	44*	·	90*	41*	59*	10	100*	82*
COCCCNC(=O)CCc1c(C)c2cc3c(C)coc3cc2oc1=O	13*	-3	-1	1	-1	-2	1	5
CCCN1[C@H](C(=O)N(C)C)[C@@H](CO)[C@@H]2Cn3c(ccc(C4=CCCCC4)c3=O)[C@@H]21	·	·	·	·	-1	·	·	·
CSc1nc2ccccc2n1Cc1cccc([N+](=O)[O-])c1	16*	-22	-2	-1	0	2	6	0
CCNC(=O)C[C@H]1CC[C@@H]2[C@@H](COc3ccc(NC(=O)C4CCOCC4)cc3C(=O)N2C)O1	·	·	·	·	0	·	·	·
COc1cccc(NC(=O)CCC2CCN(C(=O)c3cccc(NC(C)=O)c3)CC2)c1	36*	0	2	1	0	5	5	2
SMILES	MBD2 inh	NSD2 inh	UHRF1 MBD2 ctr	LEDGF integ inh	CASP6 VEID inh	TDP2 absorb	UHRF1 ctr MBD2	MBD2 confirm
Cc1cc(C(=O)Nc2cccc3c2O[C@H](CN(C)C(=O)Nc2ccc(C(F)(F)F)cc2)[C@@H](C)CN([C@H](C)CO)C3=O)n(C)n1	·	·	·	·	4	·	·	·
Oc1ccc(-c2csc(Nc3ncccn3)n2)c(O)c1	0	-3	-1	3	3	-3	·	·
Cc1nc2ccc(C(=O)Nc3ccccc3Cl)cc2s1	20*	-2	18	-5	2	-14	6	2
COC(=O)[C@]12C[C@H](CC(=O)NCCCN3CCCC3=O)C(=O)N(Cc3ccc(Cl)cc3Cl)C1=C[C@H](C1CCCC1)O[C@@H]2C	15*	·	0	-4	·	-5	13	3
CCN1CCN(C(=S)NCCOC)CC1	-1	1	0	0	2	-9	·	·
CS(=O)(=O)c1ccc(C(=O)Nc2nc(-c3ccco3)c(-c3ccco3)s2)cc1	41*	4	88*	89*	22	7	12	4
COc1cc(NC(=O)C2CCCO2)c(OC)cc1NC(=O)c1ccccc1 (stereo not drawn)	19*	-4	-2	-3	·	-5	6	1
COCC#Cc1ccc2c(c1)O[C@@H](CN(C)C(=O)C1CC1)[C@@H](C)CN([C@@H](C)CO)S2(=O)=O	·	·	·	·	1	·	·	·
CCN(CC(=O)NCCCn1ccnc1)S(=O)(=O)c1ccc(C)cc1	3	-5	0	3	-8	5	·	·
O=C1c2cccc3cccc(c23)C(=O)C1(O)O	-13	17	-8	-1	17	2	·	·
COC(=O)N1CC(=O)N(OC)C1c1ccc(Cl)cc1Cl (stereo not drawn)	15*	-2	25*	6	·	2	11	4
COCC(=O)Nc1ccc2c(c1)C(=O)N(C)[C@@H]1CC[C@@H](CC(=O)NCc3ccccc3)O[C@@H]1CO2	·	·	·	·	-1	·	·	·
Cc1noc(C)c1NC(=O)Nc1ccc2c(c1)CC(=O)N([C@H](C)CO)C[C@H](C)[C@H](CN(C)S(=O)(=O)c1ccc(F)cc1)O2	·	·	·	·	1	·	·	·
C[C@H](NS(=O)(=O)c1ccccc1F)C(=O)OCC(=O)N1CCc2ccccc21	17*	-2	-1	-3	·	-3	7	2
CCOC(=O)c1c(NC(=O)c2ccc(S(=O)(=O)N3CCOCC3)cc2)sc2c1CCN(C(C)C)C2	20*	-2	25*	0	-1	1	34*	27*
COC(=O)[C@H](CC(C)C)N(Cc1cn(CC2CCCCC2)nn1)S(=O)(=O)c1ccc(F)cc1Br	19*	·	21*	3	·	-1	7	12
